The source made the active and inactive calls. No cut-off for these calls is given here.
Experiments:
[1] = test system: HeLa C3; experiment: Induction of apoptosis in human HeLaC3 cells assessed as reduction of yellow fluorescent protein/cyan fluorescent protein emission ratio below 3 at 500 nM after 48 hrs using fluorescent plate reader
[2] = test system: HeLa C3; experiment: Induction of apoptosis in human HeLaC3 cells assessed as reduction of yellow fluorescent protein/cyan fluorescent protein emission ratio below 3 at 500 nM after 72 hrs using fluorescent plate reader
[3] = test system: HeLa C3; experiment: Induction of apoptosis in human HeLaC3 cells assessed as shrinkage and detached morphology at 500 nM after 72 hrs
[4] = test system: HeLa C3; experiment: Induction of apoptosis in human HeLaC3 cells assessed as shrinkage and detached morphology at 500 nM after 48 hrs
[5] = test system: HeLa C3; experiment: Induction of apoptosis in human HeLaC3 cells assessed as reduction of yellow fluorescent protein/cyan fluorescent protein emission ratio below 3 at 500 nM after 24 hrs using fluorescent plate reader
[6] = test system: HeLa C3; experiment: Induction of apoptosis in human HeLaC3 cells assessed as shrinkage and detached morphology at 500 nM after 24 hrs
[7] = test system: HeLa C3; experiment: Induction of apoptosis in human HeLaC3 cells assessed as reduction of yellow fluorescent protein/cyan fluorescent protein emission ratio below 3 at 20 uM after 72 hrs using fluorescent plate reader; format: functional, cell-based
Procedure, shortened: (§1)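 HeLa-C3 cells express a caspase-3-cleavable CFP/YFP biosensor and are grown in MEM with 10% FBS and penicillin/streptomycin at 37 °C, 5% CO2. Seed 7500 cells per well and incubate 12-16 h. Take a 0 h read (ex 440 nm; em 486 nm CFP, 535 nm YFP), then replace the medium with compound-containing medium; include cell-free background wells. Read repeatedly up to 72 h. A YFP/CFP ratio below 3 scores as apoptotic. Triplicate wells, three experiments; 0.1% DMSO negative control.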

[8] = test system: HeLa C3; experiment: Induction of apoptosis in human HeLaC3 cells assessed as reduction of yellow fluorescent protein/cyan fluorescent protein emission ratio below 3 at 20 uM after 24 hrs using fluorescent plate reader; format: functional, cell-based
Procedure, shortened: as §1

[9] = test system: HeLa C3; experiment: Induction of apoptosis in human HeLaC3 cells assessed as reduction of yellow fluorescent protein/cyan fluorescent protein emission ratio below 3 at 20 uM after 48 hrs using fluorescent plate reader; format: functional, cell-based
Procedure, shortened: as §1

[10] = test system: HeLa C3; experiment: Induction of apoptosis in human HeLaC3 cells assessed as shrinkage and detached morphology at 20 uM after 24 hrs; format: functional, cell-based
[11] = test system: HeLa C3; experiment: Induction of apoptosis in human HeLaC3 cells assessed as shrinkage and detached morphology at 20 uM after 72 hrs; format: functional, cell-based
[12] = test system: HeLa C3; experiment: Induction of apoptosis in human HeLaC3 cells assessed as shrinkage and detached morphology at 20 uM after 48 hrs; format: functional, cell-based

SMILES | Activity [7] | Activity [8] | Activity [9] | other results
CC(=O)O[C@H]1C(=O)[C@@]2(C)[C@H]([C@H](OC(=O)c3ccccc3)[C@]3(O)C[C@H](OC(=O)[C@H](O)[C@@H](NC(=O)c4ccccc4)c4ccccc4)C(C)=C1C3(C)C)[C@]1(OC(C)=O)CO[C@@H]1C[C@@H]2O |  |  |  | Activity [1]: Active; Activity [2]: Active; Activity [3]: Active; Activity [4]: Active; Activity [5]: inactive; Activity [6]: Active
CC(C)=CCC/C(C)=C/C[C@H]1C[C@@]2(CC=C(C)C)C(=O)c3c(oc4cc(O)c(O)cc4c3=O)[C@](CC=C(C)C)(C2=O)C1(C)C | Active | inactive | Active | 
CC1(C)C=Cc2cc3c(=O)c4c(O)cc(O)cc4oc3c(O)c2O1 | Active | inactive | inactive | 
CC(C)=CCC/C(C)=C/C[C@@H]1C[C@]2(CC=C(C)C)C(=O)[C@@](CC=C(C)C)(C(=O)C(C(=O)c3ccc(O)c(O)c3)=C2O)C1(C)C | Active | inactive | Active | 
CC(C)=CCC/C(C)=C/C[C@H]1C[C@]2(C/C=C(\C)CCC=C(C)C)C(=O)[C@@](CC=C(C)C)(C(=O)C(C(=O)c3ccc(O)c(O)c3)=C2O)C1(C)C | Active | inactive | inactive | 
COc1cc(O)c2c(=O)c3c(CC=C(C)C)cc(O)c(O)c3oc2c1C/C=C(\C)CCC=C(C)C | Active | inactive | Active | 
CC(C)=CCC/C(C)=C/C[C@@H]1C[C@]2(CC=C(C)C)C(=O)[C@@](CC=C(C)C)(C(=O)C(C(=O)c3ccc(O)c(O)c3)=C2O)[C@@]1(C)CCC=C(C)C | Active | Active | Active | Activity [10]: Active; Activity [11]: Active; Activity [12]: Active
COc1cc(O)c2c(=O)c3ccc(O)c(O)c3oc2c1CCC(C)(C)O | Active | inactive | inactive | 
CC(C)=CCC/C(C)=C/C[C@@H]1C[C@@]2(CC=C(C)C)C(=O)c3c(oc4cc(O)c(O)cc4c3=O)[C@](CC=C(C)C)(C2=O)C1(C)C | Active | inactive | Active | 

— ChEMBL document CHEMBL1151810, “Bioassay-guided isolation of xanthones and polycyclic prenylated acylphloroglucinols from Garcinia oblongifolia” (J Nat Prod, 2009)
